What was measured:
Assay in all cases: NCI-60 single-dose antiproliferative screen
Assay type in all cases: cell-based
[1] = system: K-562; settings: Homo sapiens, K562, 48 h, read-out: growth percent
Outline: (§1)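 NCI-60 protocol. Lines were grown in RPMI 1640 with 5% FBS and 2 mM L-glutamine, plated and incubated 24 h at 37 °C; time-zero plates were TCA-fixed. The test compound was dissolved in DMSO, diluted in medium with 50 μg/mL gentamicin and given once at a final 10^-5 M (DMSO control) for 48 h. Cells were fixed with cold TCA (1 h, 4 °C) and stained with 0.4% SRB in 1% acetic acid for 10 min. Dye was dissolved in 10 mM Trizma base and read at 515 nm. Growth percent was calculated from time-zero, test and control ODs.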

[2] = system: RPMI-8226; settings: Homo sapiens, RPMI-8226, 48 h, read-out: growth percent
Outline: as §1

[3] = system: SR; settings: Homo sapiens, 48 h, read-out: growth percent
Outline: (§2)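 Cells grown in RPMI 1640 with 5% FBS and 2 mM L-glutamine, plated and held 24 h at 37 °C; time-zero plates TCA-fixed. DMSO stocks were diluted in gentamicin-containing medium to a final 10^-5 M, with a DMSO-only control. Exposure 48 h, 5% CO2. Adherent cells TCA-fixed 1 h at 4 °C, stained with 0.4% SRB, solubilised in 10 mM Trizma base, read at 515 nm. Growth percent derived from ODtzero, ODtest and ODctrl.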

[4] = system: EKVX; settings: Homo sapiens, 48 h, read-out: growth percent
Outline: as §1

[5] = system: HOP-92; settings: Homo sapiens, HOP-92, 48 h, read-out: growth percent
Outline: as §1

[6] = system: NCI-H226; settings: Homo sapiens, NCI-H226, 48 h, read-out: growth percent
Outline: as §1

[7] = system: NCI-H23; settings: Homo sapiens, NCI-H23, 48 h, read-out: growth percent
Outline: as §1

[8] = system: NCI-H460; settings: Homo sapiens, NCI-H460, 48 h, read-out: growth percent
Outline: as §1

[9] = system: NCI-H522; settings: Homo sapiens, NCI-H522, 48 h, read-out: growth percent
Outline: as §1

[10] = system: COLO205; settings: Homo sapiens, COLO 205, 48 h, read-out: growth percent
Outline: as §1

[11] = system: HCC-2998; settings: Homo sapiens, HCC 2998, 48 h, read-out: growth percent
Outline: as §1

[12] = system: HCT-15; settings: Homo sapiens, HCT-15, 48 h, read-out: growth percent
Outline: as §1

[13] = system: HT29; settings: Homo sapiens, HT-29, 48 h, read-out: growth percent
Outline: as §1

[14] = system: KM12; settings: Homo sapiens, KM12, 48 h, read-out: growth percent
Outline: as §1

[15] = system: SF-295; settings: Homo sapiens, SF-295, 48 h, read-out: growth percent
Outline: as §1

[16] = system: SNB-19; settings: Homo sapiens, SNB-19, 48 h, read-out: growth percent
Outline: as §2

[17] = system: U251; settings: Homo sapiens, U-251, 48 h, read-out: growth percent
Outline: as §2

[18] = system: LOX IMVI; settings: Homo sapiens, 48 h, read-out: growth percent
Outline: as §1

[19] = system: MALME-3M; settings: Homo sapiens, 48 h, read-out: growth percent
Outline: as §1

[20] = system: MDA-MB-435; settings: Homo sapiens, MDA-MB-435, 48 h, read-out: growth percent
Outline: as §1

[21] = system: SK-MEL-2; settings: Homo sapiens, SK-MEL-2, 48 h, read-out: growth percent
Outline: as §2

[22] = system: SK-MEL-5; settings: Homo sapiens, SK-MEL-5, 48 h, read-out: growth percent
Outline: as §2

[23] = system: UACC-62; settings: Homo sapiens, UACC-62, 48 h, read-out: growth percent
Outline: as §2

[24] = system: OVCAR-5; settings: Homo sapiens, OVCAR-5, 48 h, read-out: growth percent
Outline: as §1

[25] = system: NCI/ADR-RES; settings: Homo sapiens, 48 h, read-out: growth percent
Outline: as §1

[26] = system: SK-OV-3; settings: Homo sapiens, SK-OV-3, 48 h, read-out: growth percent
Outline: as §2

[27] = system: 786-0; settings: Homo sapiens, 786-0, 48 h, read-out: growth percent
Outline: as §1

[28] = system: CAKI-1; settings: Homo sapiens, CAKI-1, 48 h, read-out: growth percent
Outline: as §1

[29] = system: RXF 393; settings: Homo sapiens, RXF 393, 48 h, read-out: growth percent
Outline: as §1

[30] = system: TK-10; settings: Homo sapiens, TK-10, 48 h, read-out: growth percent
Outline: as §2

[31] = system: UO-31; settings: Homo sapiens, UO-31, 48 h, read-out: growth percent
Outline: as §2

[32] = system: MCF-7; settings: Homo sapiens, MCF7, 48 h, read-out: growth percent
Outline: as §1

[33] = system: HS 578T; settings: Homo sapiens, 48 h, read-out: growth percent
Outline: as §1

[34] = system: BT-549; settings: Homo sapiens, BT-549, 48 h, read-out: growth percent
Outline: as §1

[35] = system: T-47D; settings: Homo sapiens, T47D, 48 h, read-out: growth percent
Outline: as §2

[36] = system: MDA-MB-468; settings: Homo sapiens, MDA-MB-468, 48 h, read-out: growth percent
Outline: as §1

Compound	activity at 10 µM [1] [%]	activity at 10 µM [2] [%]	activity at 10 µM [3] [%]	activity at 10 µM [4] [%]	activity at 10 µM [5] [%]	activity at 10 µM [6] [%]	activity at 10 µM [7] [%]	activity at 10 µM [8] [%]	activity at 10 µM [9] [%]	activity at 10 µM [10] [%]	activity at 10 µM [11] [%]	activity at 10 µM [12] [%]	activity at 10 µM [13] [%]	activity at 10 µM [14] [%]	activity at 10 µM [15] [%]	activity at 10 µM [16] [%]	activity at 10 µM [17] [%]	activity at 10 µM [18] [%]	activity at 10 µM [19] [%]	activity at 10 µM [20] [%]	also measured
COc1cc(CNC(=O)CCCC/C=C/C(C)C)ccc1OCc1cn(-c2ccccc2F)nn1 [14i, (E)-N-(4-((1-(2-Fluorophenyl)-1H-1,2,3-triazol-4-yl)methoxy)-3-methoxybenzyl)-8-methylnon-6-enamide]	82.3	81.3	81.5	79.1	78.7	81.3	95.3	104	77.5	116	97.2	96	107	98.9	99	84.8	93.1	87.1	108	101	activity at 10 µM [21]: 106%; activity at 10 µM [22]: 91.5%; activity at 10 µM [23]: 76.2%; activity at 10 µM [24]: 103%; activity at 10 µM [25]: 89.8%; activity at 10 µM [26]: 97.8%; activity at 10 µM [27]: 97.2%; activity at 10 µM [28]: 90.6%; activity at 10 µM [29]: 103%; activity at 10 µM [30]: 111%; activity at 10 µM [31]: 77.1%; activity at 10 µM [32]: 97.1%; activity at 10 µM [33]: 87.7%; activity at 10 µM [34]: 89.2%; activity at 10 µM [35]: 83.1%; activity at 10 µM [36]: 92.8%
COc1cc(CNC(=O)CCCC/C=C/C(C)C)ccc1OCc1cn(-c2ccc([N+](=O)[O-])cc2)nn1 [14e, (E)-N-(3-Methoxy-4-((1-(4-nitrophenyl)-1H-1,2,3-triazol-4-yl)methoxy)benzyl)-8methylnon-6-enamide]	74.5	61.8	62.2	75.3	90.3	89.6	83.2	99.8	78.2	118	108	96.2	98.1	90	89	97.4	86.4	89.5	98.4	99.7	activity at 10 µM [21]: 92%; activity at 10 µM [22]: 76.1%; activity at 10 µM [23]: 69.3%; activity at 10 µM [24]: 99.2%; activity at 10 µM [25]: 29%; activity at 10 µM [26]: 76.7%; activity at 10 µM [27]: 93.7%; activity at 10 µM [28]: 90.7%; activity at 10 µM [29]: 99.7%; activity at 10 µM [30]: 92.7%; activity at 10 µM [31]: 60.6%; activity at 10 µM [32]: 83.5%; activity at 10 µM [33]: 95.8%; activity at 10 µM [34]: 80.4%; activity at 10 µM [35]: 64%; activity at 10 µM [36]: 77.4%
COc1cc(CNC(=O)CCCC/C=C/C(C)C)ccc1OCc1cn(-c2cccc([N+](=O)[O-])c2)nn1 [14f, (E)-N-(3-Methoxy-4-((1-(3-nitrophenyl)-1H-1,2,3-triazol-4-yl)methoxy)benzyl)-8-methylnon-6-enamide]	81.5	65.9	78.4	95.1	70.4	90.9	88	91.8	82.6	107	101	77.9	88.9	91.2	104	68.2	85.3	92.9	103	101	activity at 10 µM [21]: 88.4%; activity at 10 µM [22]: 93.2%; activity at 10 µM [23]: 70%; activity at 10 µM [24]: 107%; activity at 10 µM [25]: 81.8%; activity at 10 µM [26]: 93.5%; activity at 10 µM [27]: 73.4%; activity at 10 µM [28]: 81.7%; activity at 10 µM [29]: 92.7%; activity at 10 µM [30]: 105%; activity at 10 µM [31]: 74.7%; activity at 10 µM [32]: 74.1%; activity at 10 µM [33]: 90.8%; activity at 10 µM [34]: 96.3%; activity at 10 µM [35]: 72.3%; activity at 10 µM [36]: 72.3%

— paper PMC9476207 (ACS Omega, 2022)
